Cytotoxicity data for 96 compounds are collected here from ChEMBL document CHEMBL4513216, “Probing the Open Global Health Chemical Diversity Library for Multistage-Active Starting Points for Next-Generation Antimalarials” (ACS Infect Dis, 2020).

The series can be described thus: Toxicity liver stage against HepG2, at 10uM. The format is cell-based. Also on record: test concentration 10 uM, cell line HepG2-A16-CD81EGFP. To be noted: human, HepG2-A16-CD81EGFP cells; read-out: INHIBITION
In outline: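 Uninfected HepG2-A16-CD81EGFP cells, 3 × 10^3 per well, 1536-well, plated on prespotted compound at 10 μM final, parasite-free screening media added to match infected plates; puromycin 10 μM positive, DMSO 0.5% negative; run in parallel with 48 h PbLuc assay at 37 °C, 5% CO2; viability by CellTiter-Glo luminescence, normalized to controls.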

As to `Cc1cc(CN2CCN(Cc3cc(C#N)ccc3F)CC2)no1`, the cytotoxicity at 10 µM stood at 5.78%.

On to `CCC[C@@H]1CN(C(=O)c2ccccc2C(C)=O)C[C@H]1N(C)C`, for which the cytotoxicity at 10 µM is -0.254%.

With `CCS(=O)(=O)N1CC[C@H](OC)[C@H]2CN(Cc3ccncc3)C[C@H]21`, the cytotoxicity at 10 µM was 10.3%.

Regarding `CN(C)CC1CSCCCN1C(=O)Nc1ccc(C(C)(C)C)cc1` (stereo unspecified), the cytotoxicity at 10 µM is 6.79%.

For the compound `Cc1csc(C2(NCc3csc(C4CC4)n3)CCCC2)n1`, the cytotoxicity at 10 µM was 4.32%.

As for `CCn1ccnc1CN1CCCN(C(=O)c2cccn2C)CC1`, the cytotoxicity at 10 µM was -8.93%.

As for `Cc1noc(-c2ccc(N3CCN(Cc4nccn4C)CC3)nc2)n1`, the cytotoxicity at 10 µM amounted to 3.19%.

`CC(C)NC(=O)[C@@H]1C[C@@H](N)CN1C(=O)CCSCc1ccc(F)cc1`: the cytotoxicity at 10 µM is -3.43%.

Consider `Cc1occc1C(=O)N1CCc2c(CNc3ncccn3)cncc2C1`, for which the cytotoxicity at 10 µM was -83.1%.

`O=C(CCCc1ccccn1)N1CCSC2(CCCCC2)C1`: the cytotoxicity at 10 µM was -3.71%.

As to `CC(C)n1[nH]c(=O)c2c1NC(=O)CC2c1cccc(OC(F)F)c1` (stereo unspecified), the cytotoxicity at 10 µM came out at 16%.

For the compound `CCc1nccn1C1CCCN(C(=O)C2=NN(C)C(=O)CC2)C1` (stereo unspecified), the cytotoxicity at 10 µM is -17.7%.

In the case of `O=S(=O)(c1cn[nH]c1)N1C[C@@H](O)[C@H](N2CCc3ccccc3C2)C1`, the cytotoxicity at 10 µM was -3.47%.

As to `CN(C)c1nc(N)nc(CN2CCCC(c3ccccc3)CC2)n1` (stereo unspecified), the cytotoxicity at 10 µM was 5.47%.

For `CC(C)N1CC[C@H](c2nnc(Cc3c[nH]c4ccccc34)o2)C1`, the cytotoxicity at 10 µM was -9.04%.

For `Cc1c(Cl)cccc1NC(=O)N1CCC2(CC1)NC(=O)CC2C(=O)O` (stereo unspecified), the cytotoxicity at 10 µM is -1%.

Turning to `c1csc(-c2nc(CN3CCOC(Cn4cccn4)C3)co2)c1` (stereo unspecified), the cytotoxicity at 10 µM was -11.1%.

As to `Cc1nc(COC[C@@]23CCC[C@@H]2CN(Cc2nccs2)C3)cs1`, the cytotoxicity at 10 µM was determined as 12.9%.

Regarding `Cc1ccccc1N1CC2(CCN(S(=O)(=O)c3cccs3)C2)CC1=O` (stereo unspecified), the cytotoxicity at 10 µM was found to be 14.1%.

Regarding `CCn1nc(C)c(S(=O)(=O)N(C)c2ccc(Cl)cn2)c1C`, the cytotoxicity at 10 µM was -2.13%.

As for `COC(=O)N1CCCC(NC(=O)NCc2ccc(C)nc2)C1` (stereo unspecified), the cytotoxicity at 10 µM is -4.73%.

For `Cc1nc(C2CCCN2C(=O)Cc2cccc(F)c2)nc(O)c1C` (stereo unspecified), the cytotoxicity at 10 µM was -26.9%.

For `COc1ccc(CCC(=O)N2CCCC(n3cncn3)C2)cc1` (stereo unspecified), the cytotoxicity at 10 µM was -21%.

As for `CN(CC(C)(C)C)S(=O)(=O)c1ccc(C(F)(F)F)nc1`, the cytotoxicity at 10 µM is 3.24%.

As for `CNc1ncccc1CN1CCC1c1cc(N)nc(C)n1` (stereo unspecified), the cytotoxicity at 10 µM came to 15.9%.

As to `COc1ccc2c(OCC(=O)NCC(F)(F)F)ccnc2c1`, the cytotoxicity at 10 µM is -3.88%.

`O=C(Cc1c[nH]c(=O)[nH]c1=O)N1CCCCC1CCc1cccc(O)c1` (stereo unspecified): the cytotoxicity at 10 µM came out at 14.5%.

For the compound `Cc1ccccc1OC1(C(=O)O)CCN(C(=O)CCc2ccco2)CC1`, the cytotoxicity at 10 µM worked out at 1.5%.

As for `CCN1CCN(C(=O)c2cc(C(F)(F)F)n[nH]2)[C@H]2CS(=O)(=O)C[C@H]21`, the cytotoxicity at 10 µM was -3.77%.

Turning to `CCn1c(C2CCCN(S(=O)(=O)C3CC3)C2)nn(CCN(C)C)c1=O` (stereo unspecified), the cytotoxicity at 10 µM was 0.522%.

For `CCSCCC(C)N(C)C(=O)c1cc(C)no1` (stereo unspecified), the cytotoxicity at 10 µM was -9.99%.

Turning to `CN1[C@@H](c2ccccc2)[C@@H](C(=O)NCc2ccncc2)C[C@@]1(C)C(=O)O`, the cytotoxicity at 10 µM was -40.6%.

For the compound `Cc1[nH]c2c(F)cccc2c1CC(=O)N1CCN(C2CCSCC2)CC1`, the cytotoxicity at 10 µM stood at 4.82%.

For the compound `Cc1nc(C)n(C2CCCN(C(=O)Cc3cn4ccccc4n3)C2)n1` (stereo unspecified), the cytotoxicity at 10 µM is -18.3%.

As to `CC(C)COCCC(=O)Nc1cccnc1-n1cncn1`, the cytotoxicity at 10 µM came to 1.28%.

With `Cc1nc(Nc2ccccn2)cc(C2CCCN2C2CCOCC2)n1` (stereo unspecified), the cytotoxicity at 10 µM was -18.1%.

On to `Cc1cc(CN2CCCC2)cc(Oc2ccc3c(c2)CC(CN)O3)c1` (stereo unspecified), for which the cytotoxicity at 10 µM is 0.298%.

For `O=C1CCC(C(=O)N2CCOC(Cc3ccccc3Cl)C2)=NN1` (stereo unspecified), the cytotoxicity at 10 µM was -0.108%.

Turning to `Cc1cc(N2CCN(Cc3ccccc3)CC(O)C2)nc(N)n1` (stereo unspecified), the cytotoxicity at 10 µM worked out at 1.06%.

For `CCc1c(C(=O)O)nnn1-c1cc(C)ccc1C`, the cytotoxicity at 10 µM is -23.7%.

In the case of `Cc1ccc(CN(C)C(=O)CN2CCCCC2Cn2cncn2)cc1` (stereo unspecified), the cytotoxicity at 10 µM is 17.7%.

In the case of `CC(C)n1cc(S(=O)(=O)N2CCCC(N3CCCCC3)C2)cn1` (stereo unspecified), the cytotoxicity at 10 µM came to 2.78%.

`COc1ccc(NC(=O)CCC2CCCN(S(=O)(=O)C3CC3)C2)cc1Cl` (stereo unspecified): the cytotoxicity at 10 µM was found to be 11.3%.

Consider `O=C(NCc1cccs1)NCC(O)(c1cccs1)C1CC1` (stereo unspecified), for which the cytotoxicity at 10 µM was found to be 1.66%.

In the case of `Cc1ccc2cccc(Oc3nc(C)c(C(=O)O)s3)c2n1`, the cytotoxicity at 10 µM was 6.39%.

As to `Cc1cc(C(=O)NCc2cccnc2N(C)C)c(C)o1`, the cytotoxicity at 10 µM was -9.51%.

For the compound `CC(C)CC(=O)Nc1ccc2c(c1)ncn2CC(=O)NCCN(C)C`, the cytotoxicity at 10 µM is -7.58%.

Regarding `CC(C)(C)c1cc(CN2CC[C@@H](NC(=O)c3cccnc3)[C@H](O)C2)n[nH]1`, the cytotoxicity at 10 µM was -13.2%.

Turning to `CN(C)C(=O)N1CCN(C(=O)c2ccc(Cl)cc2)CC2(CNC(=O)C2)C1` (stereo unspecified), the cytotoxicity at 10 µM stood at 10.5%.

For `CC(C)(C)C(=O)NCC(=O)NCC1CCCS1` (stereo unspecified), the cytotoxicity at 10 µM was 3.46%.

`COc1c(C)cnc(CN(C)C(=O)c2ccccc2O)c1C`: the cytotoxicity at 10 µM was -14.3%.

Turning to `CNc1ncc(CN(C)C(=O)c2cccc(CC3CCNCC3)c2)cn1`, the cytotoxicity at 10 µM is -19.7%.

Regarding `Cc1ncsc1C(=O)N(C)CCc1ccncc1`, the cytotoxicity at 10 µM is -3.81%.

In the case of `Cc1cc2nccc(C3CCN(C(=O)c4ccccc4F)CC3)n2n1`, the cytotoxicity at 10 µM was found to be 1.16%.

`O=C1CCN(C(=O)c2csc(-c3ccc(C(F)(F)F)cc3)n2)CCN1`: the cytotoxicity at 10 µM was -12.3%.

For the compound `CC(C)n1ccnc1C1CCN(C(=O)c2ccccn2)CC1`, the cytotoxicity at 10 µM was -2.85%.

`CC(=O)Nc1ccc(-c2ccccc2NC(=O)CN)cc1`: the cytotoxicity at 10 µM was 2.83%.

`Cc1cccc(CNC(=O)CNc2cc(CO)ccc2Cl)c1`: the cytotoxicity at 10 µM stood at 1.73%.

As for `O=C(C1CC=CC1)N1CC[C@@H](O)[C@H]1Cc1cccnc1`, the cytotoxicity at 10 µM was -99.4%.

As to `CCc1noc(CN2CCN(C(=O)C3CC3)CC2)n1`, the cytotoxicity at 10 µM is -1.88%.

For the compound `Cc1csc(CN2CC(CO)Oc3ccccc32)n1` (stereo unspecified), the cytotoxicity at 10 µM came to 6.62%.

In the case of `Cc1nsc(N2CCN(C(=O)Nc3ccc4[nH]ccc4c3)CC2)n1`, the cytotoxicity at 10 µM was 4.52%.

For the compound `CCOCC(=O)N1CCOCC2(CCN(c3ncccn3)C2)C1` (stereo unspecified), the cytotoxicity at 10 µM was -2.22%.

For the compound `CN(C)C(=O)C1CN(Cc2ccc(C#N)cc2)c2ccccc2O1` (stereo unspecified), the cytotoxicity at 10 µM stood at 6.47%.

In the case of `COc1ccc2c(c1)CCCN(C(C)C(=O)NC(C)C)C2` (stereo unspecified), the cytotoxicity at 10 µM was 9.56%.

As to `COc1ccc(-c2nnc(SC(C)C(N)=O)[nH]2)c(OC)c1` (stereo unspecified), the cytotoxicity at 10 µM was -15%.

For the compound `COCc1ccc(C(=O)N2CCC(Oc3ccccc3OC)CC2)s1`, the cytotoxicity at 10 µM is 5.79%.

For `CC1(C)CC(CC(=O)N2CC(C)(C)[C@@](C)(O)C2)CC(C)(C)N1`, the cytotoxicity at 10 µM was -4.84%.

As to `CC(C)(C)c1coc([C@@H]2COCCN2Cc2c[nH]cn2)n1`, the cytotoxicity at 10 µM came out at 1.21%.

Regarding `Cc1nc(C)c(CN2CCC(N(C)Cc3noc(C4CC4)n3)C2)s1` (stereo unspecified), the cytotoxicity at 10 µM is -20%.

With `CC(C)c1nnsc1CNC(=O)C1CCN(C(=O)C2CCCC2)CC1`, the cytotoxicity at 10 µM is 1.05%.

Take `CC(=O)N1CCC2(C=C(C(=O)NC3CC3)c3ccccc32)CC1`: the cytotoxicity at 10 µM was determined as 4.59%.

For `Cc1nnc(SCCNc2cc(C3CC3)ncn2)s1`, the cytotoxicity at 10 µM was -6.67%.

Regarding `CC(=O)N1Cc2ccccc2OC2(CCN(C(=O)C3CC3)CC2)C1`, the cytotoxicity at 10 µM is 9.91%.

As to `CN(C)S(=O)(=O)N1CC[C@]2(O)CCN(Cc3cc(F)cc(F)c3)C[C@@H]2C1`, the cytotoxicity at 10 µM is -0.757%.

Take `CN(CCN1CCCCCC1)c1nccc(N2CCC(O)C2)n1` (stereo unspecified): the cytotoxicity at 10 µM was found to be 5.27%.

With `CN1CCOC(C)(C(=O)Nc2nc(C(C)(C)C)cs2)C1` (stereo unspecified), the cytotoxicity at 10 µM is 6.52%.

For the compound `CC(C)(C)C(O)CN1CCN(Cc2nccn2CC(F)(F)F)CC1` (stereo unspecified), the cytotoxicity at 10 µM came out at 4.77%.

With `O=c1[nH]c2ccccc2c2c1CCO2`, the cytotoxicity at 10 µM was determined as 6.9%.

`Cc1nc(-c2noc3ccc(C(=O)NCCN4CCOCC4)cc23)cs1`: the cytotoxicity at 10 µM was 4.19%.

Take `CCCC(=O)N1CCC(C(=O)NCCNc2ncccn2)CC1`: the cytotoxicity at 10 µM is -20%.

`O=C(Cc1ccc2c(c1)OCC2)Nc1nc(C(F)(F)F)n[nH]1`: the cytotoxicity at 10 µM amounted to 2.98%.

As to `CS(=O)(=O)N1C[C@H]2CC[C@@H](C1)N(CCC(=O)NCc1ccco1)C2`, the cytotoxicity at 10 µM was -17.9%.

As to `O=C(c1nc2c(s1)CCCN2C(=O)C1CC1)N1CCOCC1`, the cytotoxicity at 10 µM came out at 4.96%.

Consider `Cn1ccc(NC(=O)CN2C[C@@H]3CC[C@H]2CN(S(C)(=O)=O)C3)n1`, for which the cytotoxicity at 10 µM was -14.2%.

For `COc1cc(C)nc(N2CCN(C(=O)CN(C)C3CC3)CC2)n1`, the cytotoxicity at 10 µM is -4.43%.

Regarding `COc1cccc(CN2CCC(c3nn(CCN)c4nccnc34)C2)c1` (stereo unspecified), the cytotoxicity at 10 µM was -24.7%.

With `Cc1nnc(N(CCC#N)CCC#N)s1`, the cytotoxicity at 10 µM is -0.402%.

On to `COc1ncccc1CNC(=O)NC1CCOc2ccccc21` (stereo unspecified), for which the cytotoxicity at 10 µM is -7%.

Turning to `CN(C)S(=O)(=O)c1ccc(CN2CCCC2c2ccsc2)o1` (stereo unspecified), the cytotoxicity at 10 µM is -8.72%.

As to `COC(=O)c1cc(NC(=O)CCc2cscn2)ccc1C`, the cytotoxicity at 10 µM was -0.172%.

As to `CC(=O)NC(C)C(=O)NCc1ccc(N2CCNC(=O)C2)cc1` (stereo unspecified), the cytotoxicity at 10 µM came to 2.03%.

In the case of `CCc1noc(C2CCCCN2C(=O)c2ccccc2)n1` (stereo unspecified), the cytotoxicity at 10 µM is -2.38%.

For `COc1ccc(C)cc1NC(=O)Nc1cnc(N2CCCC2)nc1`, the cytotoxicity at 10 µM was determined as 6.62%.

On to `COC[C@@H]1CCC[C@]12CN(Cc1cccc(C)n1)CCO2`, for which the cytotoxicity at 10 µM came out at 5.53%.

Take `O=C(CCNCc1cccc2c1OCCCO2)NC1CCCC1`: the cytotoxicity at 10 µM amounted to 0.66%.
